Test results reported in ChEMBL document CHEMBL1130056, “Novel and selective partial agonists of 5-HT3 receptors. 2. Synthesis and biological evaluation of piperazinopyridopyrrolopyrazines, piperazinopyrroloquinoxalines, and piperazinopyridopyrroloquinoxalines” (J Med Chem, 1997).

Key:
[1] = molecular target: Serotonin 3 (5-HT3) receptor; test: Binding affinity against 5-hydroxytryptamine 3 receptor was measured using [3H]granisetron as radioligand; format: protein-complex assay
[2] = molecular target: 5-hydroxytryptamine receptor 1B (Rattus norvegicus, UniProt P28564); test: Binding affinity towards 5-hydroxytryptamine 1B receptor was measured using [3H]5-HT as radioligand
Sequence of 5-hydroxytryptamine receptor 1B (P28564 whole entry): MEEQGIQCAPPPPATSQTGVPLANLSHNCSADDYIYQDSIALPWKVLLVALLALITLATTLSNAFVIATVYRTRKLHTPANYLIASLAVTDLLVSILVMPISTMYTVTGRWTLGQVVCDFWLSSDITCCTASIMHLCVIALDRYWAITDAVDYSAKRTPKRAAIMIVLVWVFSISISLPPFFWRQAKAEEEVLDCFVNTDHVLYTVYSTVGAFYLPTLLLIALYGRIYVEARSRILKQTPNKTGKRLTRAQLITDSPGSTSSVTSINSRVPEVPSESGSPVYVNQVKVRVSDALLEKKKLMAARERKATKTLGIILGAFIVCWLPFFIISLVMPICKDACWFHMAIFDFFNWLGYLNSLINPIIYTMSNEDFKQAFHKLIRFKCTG
Outline: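 Rat frontal cortex and striatum membranes (0.8 mg protein/mL), 2 nM [3H]-5-OH-tryptamine, 1 μM spiperone, 50 nM mesulergine; 25 °C, 30 min; 50 mM Tris-HCl pH 7.4, 4 mM CaCl2, 10 μM pargyline. Nonspecific binding with 10 μM propranolol. Expressed as log IC50 ± SEM.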

[3] = molecular target: 5-hydroxytryptamine receptor 2A (Bos taurus, UniProt Q75Z89); test: Binding affinity against 5-hydroxytryptamine 2A receptor was measured using [3H]ketanserin as radioligand
Sequence of 5-hydroxytryptamine receptor 2A (Q75Z89 whole entry): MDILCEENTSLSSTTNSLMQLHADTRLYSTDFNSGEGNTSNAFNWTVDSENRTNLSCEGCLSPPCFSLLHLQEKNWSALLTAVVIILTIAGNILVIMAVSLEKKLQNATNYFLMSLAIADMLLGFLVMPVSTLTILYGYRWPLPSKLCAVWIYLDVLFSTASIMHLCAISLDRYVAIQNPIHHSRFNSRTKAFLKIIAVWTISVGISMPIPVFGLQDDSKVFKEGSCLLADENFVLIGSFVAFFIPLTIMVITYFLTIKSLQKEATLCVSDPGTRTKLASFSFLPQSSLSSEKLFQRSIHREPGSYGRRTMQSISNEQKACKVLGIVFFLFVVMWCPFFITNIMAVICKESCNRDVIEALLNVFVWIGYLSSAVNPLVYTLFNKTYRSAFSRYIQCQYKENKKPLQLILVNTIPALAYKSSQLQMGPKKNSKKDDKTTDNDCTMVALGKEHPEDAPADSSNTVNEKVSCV
Outline: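 Bovine frontal cortex membranes (0.6 mg protein/mL) with 0.8 nM [3H]ketanserin and 100 nM WB4101, 37 °C for 30 min, in 50 mM Tris-HCl pH 7.4 plus 5 mM MgCl2, 10 mM NaCl, 0.5 mM EDTA, 10 μM pargyline. 10 μM spiperone defined nonspecific binding. Reported as log IC50 ± SEM.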

[4] = molecular target: 5-hydroxytryptamine receptor 1D (Sus scrofa, UniProt P79400); test: Binding affinity against 5-hydroxytryptamine 1D receptor was measured using [3H]5-HT as radioligand
Sequence of 5-hydroxytryptamine receptor 1D (P79400 whole entry): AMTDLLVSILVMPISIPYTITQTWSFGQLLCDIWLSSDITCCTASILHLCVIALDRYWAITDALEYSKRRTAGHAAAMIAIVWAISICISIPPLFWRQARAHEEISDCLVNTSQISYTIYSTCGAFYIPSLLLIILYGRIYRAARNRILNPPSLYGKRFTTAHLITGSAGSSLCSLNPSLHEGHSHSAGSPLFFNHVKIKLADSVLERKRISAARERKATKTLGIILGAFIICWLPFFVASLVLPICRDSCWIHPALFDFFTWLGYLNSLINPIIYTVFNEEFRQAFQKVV
Outline: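 Pig frontal cortex and striatum membranes (0.8 mg protein/mL), 2 nM [3H]-5-OH-tryptamine with 1 μM spiperone and 50 nM mesulergine, 25 °C, 30 min, 50 mM Tris-HCl pH 7.4, 4 mM CaCl2, 10 μM pargyline. Nonspecific binding with 10 μM 5-HT. Expressed as log IC50 ± SEM.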

[5] = molecular target: 5-hydroxytryptamine receptor 1A (Bos taurus); test: Binding affinity against 5-hydroxytryptamine 1A receptor was measured using [3H]8-OH-DPAT as radioligand
[6] = molecular target: 5-hydroxytryptamine receptor 2C (Sus scrofa); test: Binding affinity against 5-Hydroxytryptamine 2C Receptor was measured using [3H]N-methyl-mesulergine as radioligand
NG108-15 = test: In Vitro 5-HT3 agonist activity on the [14C]guanidinium accumulation in NG 108-15 cells.; format: functional, cell-based; settings: Murinae
Outline: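 NG 108-15 cells grown 2 days, washed, then incubated 10 min at 37 °C in HEPES buffer pH 7.4 with 10 mM guanidinium chloride, 200–250 nCi [14C]guanidinium, 10 μM substance P and drug. After ice-cold choline wash, cells dissolved in NaOH and radioactivity counted. EC50 from triplicates per concentration; mean ± SEM of three determinations.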

Rattus norvegicus [7] = test: In Vivo 5-HT3 antagonist activity in the Von Bezold-Jarisch reflex in rats and percent inhibition of bradycardia induced by 5-HT was reported; format: functional; settings: read-out: ID50 (the source's name)
Outline: (§1)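 Urethane-anesthetized (1.25 g/kg ip) fasted male Crl:CD(SD)BR rats; heart rate from carotid cannula. Compound in saline iv via jugular vein, usually 5 min before 5-HT bolus (30 μg/kg iv).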

Rattus norvegicus [8] = test: In Vivo 5-HT3 agonist activity in the Von Bezold-Jarisch reflex decrease in heart rate in rats at 120 (ug/kg) dose.; format: functional
Outline: (§2)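 Fasted male Crl:CD(SD)BR rats (280–320 g) under urethane (1.25 g/kg ip); heart rate from cannulated carotid artery. Compound in saline given iv via jugular cannula. Read-out is fall in heart rate as percent of pre-treatment baseline.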

Rattus norvegicus [9] = test: In Vivo 5-HT3 agonist activity in the Von Bezold-Jarisch reflex decrease in heart rate in rats at 60 (ug/kg) dose.; format: functional; outline: as §2
Rattus norvegicus [10] = test: In Vivo 5-HT3 antagonist activity in the Von Bezold-Jarisch reflex in rats after intravenous dose of 60 (ug/kg); format: functional; outline: as §1
Rattus norvegicus [11] = test: In Vivo 5-HT3 antagonist activity in the Von Bezold-Jarisch reflex in rats after intravenous dose of 120 (ug/kg); format: functional; outline: as §1
Rattus norvegicus [12] = test: In Vivo 5-HT3 antagonist activity in the Von Bezold-Jarisch reflex in rats at intravenous dose of 60 (ug/kg); format: functional; outline: as §1

| -Log IC50 [1] | IC50 [2] [µM] | IC50 [3] [µM] | IC50 [4] [µM] | IC50 [5] [µM] | IC50 [6] [µM] | Compound | other results |
| --- | --- | --- | --- | --- | --- | --- | --- |
| 5.88 | – | – | – | – | – | CN1CCN(c2nc3cc(C(F)(F)F)ccc3n3cccc23)CC1 | – |
| 9.54 | 19.1 | > 100 | > 100 | – | – | Clc1ccc2c(c1)nc(N1CCN(Cc3ccccc3)CC1)c1cccn12 | EC50 (NG108-15): 0.052 µM; ED50 (Rattus norvegicus [7]): 0.0312 mg/kg; Inhibition (Rattus norvegicus [8]): 0% |
| 7.87 | 10 | > 100 | > 100 | 12.9 | > 100 | Cc1ccc2c(c1)nc(N1CCN(Cc3ccc(F)cc3)CC1)c1cccn12 | – |
| < 4 | 3.55 | 1.62 | > 100 | – | – | COc1ccc2c(c1)nc(N1CCN(CCCCn3cccn3)CC1)c1cccn12 | – |
| 10.09 | 14.5 | > 100 | 46.8 | 9.55 | > 100 | Clc1ccc2c(c1)nc(N1CCN(Cc3ccc4c(c3)OCO4)CC1)c1cccn12 | – |
| 7.51 | 97.7 | > 100 | > 100 | – | – | c1ccc(CN2CCN(c3nc4ccc5ncccc5c4n4cccc34)CC2)cc1 | – |
| 9.04 | – | – | – | – | – | C=CCN1CCN(c2nc3sccc3n3cccc23)CC1 | – |
| 4.56 | > 100 | > 100 | > 100 | – | – | c1ccc(N2CCN(c3nc4cccnc4n4cccc34)CC2)cc1 | – |
| 4.55 | > 100 | > 100 | > 100 | – | – | CCOC(=O)N1CCN(c2nc3cccnc3n3cccc23)CC1 | – |
| 7.55 | 58.9 | 20 | 39.8 | – | – | c1cnc2ccc3nc(N4CCN(Cc5ccc6c(c5)OCO6)CC4)c4cccn4c3c2c1 | – |
| 9.45 | 12.9 | 10.5 | 24 | – | – | c1ccc(CN2CCN(c3nc4ccccc4n4cccc34)CC2)cc1 | EC50 (NG108-15): 0.018 µM; Inhibition (Rattus norvegicus [9]): 54%; Inhibition (Rattus norvegicus [10]): 80% |
| 8.18 | 69.2 | > 100 | > 100 | – | – | COc1ccc2c(c1)nc(N1CCN(Cc3ccc(F)cc3)CC1)c1cccn12 | EC50 (NG108-15): 0.104 µM; ED50 (Rattus norvegicus [7]): 0.0754 mg/kg; Inhibition (Rattus norvegicus [8]): 0% |
| 9.01 | 0.245 | 7.94 | 0.955 | 0.0977 | 0.275 | CN1CCN(c2nc3cccnc3n3cccc23)CC1 | – |

Second part, the compound before the results:

| Compound | -Log IC50 [1] | IC50 [2] [µM] | IC50 [3] [µM] | IC50 [4] [µM] | IC50 [5] [µM] | IC50 [6] [µM] | other results |
| --- | --- | --- | --- | --- | --- | --- | --- |
| Cc1ccnc2c1nc(N1CCN(Cc3ccc(F)cc3)CC1)c1cccn12 | < 4 | 70.8 | > 100 | > 100 | – | – | – |
| C=CCN1CCN(c2nc3ccc4ncccc4c3n3cccc23)CC1 | 7.71 | 19.5 | 21.4 | 5.75 | – | – | – |
| C=CCN1CCN(c2nc3cccnc3n3cccc23)CC1 | 11.4 | 0.204 | 25.1 | 0.955 | 0.117 | 0.372 | – |
| Fc1ccc(CN2CCN(Cc3nc4ccccc4n4cccc34)CC2)cc1 | 5.59 | 31.6 | 17 | 85.1 | – | – | – |
| COc1ccc2nc(N3CCN(Cc4ccccc4)CC3)c3cccn3c2n1 | 7.85 | > 100 | 70.8 | > 100 | – | – | – |
| c1cc2c(N3CCNCC3)nc3ccsc3n2c1 | 7.92 | – | – | – | – | – | – |
| Fc1ccc(CN2CCN(c3nc4cc(Cl)ccc4n4cccc34)CC2)cc1 | 7.71 | > 100 | > 100 | > 100 | 40.7 | > 100 | – |
| Clc1ccc2nc(N3CCN(Cc4ccccc4)CC3)c3cccn3c2c1 | 7.69 | > 100 | > 100 | > 100 | 89.1 | 44.7 | – |
| c1cnc2c(c1)nc(N1CCN(Cc3ccc4c(c3)OCO4)CC1)c1cccn12 | 9.1 | 49 | 45.7 | > 100 | – | – | – |
| Clc1ccc(CN2CCN(c3nc4cccnc4n4cccc34)CC2)c(Cl)c1 | 5.89 | 77.6 | > 100 | > 100 | – | – | – |
| c1ccc(COc2ccc3nc(N4CCN(Cc5ccccc5)CC4)c4cccn4c3n2)cc1 | 4.43 | > 100 | > 100 | > 100 | 55 | > 100 | – |
| c1ccc(CN2CCN(c3ncccc3-n3cccc3)CC2)cc1 | 7.34 | 26.3 | 7.41 | 11 | – | – | – |
| Fc1ccc(CN2CCN(c3nc4cccnc4n4cccc34)CC2)cc1 | 8.58 | 56.2 | 43.7 | 83.2 | 6.76 | 5.25 | – |
| Fc1ccc(CN2CCN(c3nc4sccc4n4cccc34)CC2)cc1 | 8.93 | > 100 | – | – | – | – | – |
| COc1ccc2nc(N3CCN(Cc4ccc(F)cc4)CC3)c3cccn3c2n1 | 6.93 | > 100 | > 100 | > 100 | 56.2 | > 100 | – |
| c1ccc(CN2CCN(c3ccc4nc(N5CCN(Cc6ccccc6)CC5)c5cccn5c4n3)CC2)cc1 | 7.06 | > 100 | > 100 | > 100 | > 100 | > 100 | – |
| c1cnc2c(c1)nc(N1CCNCC1)c1cccn12 | 8.83 | 0.151 | 14.5 | 1.7 | – | – | – |
| c1ccc(CN2CCN(c3nc4cccnc4n4cccc34)CC2)cc1 | 12.09 | 13.2 | 15.1 | – | – | – | EC50 (NG108-15): 0.032 µM; Inhibition (Rattus norvegicus [8]): 59%; Inhibition (Rattus norvegicus [11]): 40% |
| Fc1ccc(CN2CCN(c3nc4ccccc4n4cccc34)CC2)cc1 | 8.62 | 38 | 46.8 | > 100 | – | – | – |
| Cc1ccnc2c1nc(N1CCN(Cc3ccccc3)CC1)c1cccn12 | 5.52 | 43.7 | 51.3 | > 100 | 50.1 | 57.5 | – |
| c1ccc(CN2CCN(c3nc4ccsc4n4cccc34)CC2)cc1 | 8.85 | – | – | – | – | – | EC50 (NG108-15): 0.011 µM; Inhibition (Rattus norvegicus [8]): 40%; Inhibition (Rattus norvegicus [12]): 42% |
| NCCc1c[nH]c2ccc(O)cc12 [SEROTONIN] | – | – | – | – | – | – | EC50 (NG108-15): 0.293 µM |
